According to ChEMBL document CHEMBL1155469, “Peptide nucleic acids conjugated to short basic peptides show improved pharmacokinetics and antisense activity in adipose tissue” (J Med Chem, 2010):
Calls of active or inactive are those of the source. The calls are words filed in the database; no cut-off is given here.

Legend:
[1] = system: Mus musculus; assay: Acute toxicity in Balb/C mouse assessed as change in organ weight at 25 mg/kg, ip administered BID for 5 days measured 48 hrs after last dose; type: organism-based; set-up: dose 25 mg/kg, route intraperitoneal; conditions: in vivo
Outline: (§1)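 Male Balb/c mice aged 6–8 weeks, n=4 per group, dosed i.p. with compound suspended in PBS and filter sterilized, 10 ul/g body weight. Body weight tracked throughout the live phase. Under isoflurane anaesthesia, terminal cardiac-puncture bleed; serum taken for transaminases and other chemistries. Sacrifice by cervical dislocation 48 h after last dose, with liver and spleen weighed at necropsy. Kidneys examined by histopathology.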

[2] = system: Mus musculus; assay: Toxicity in Balb/C mouse assessed as change in serum triglyceride levels at 10 to 40 mg/kg, ip administered thrice a week for 2 weeks measured 48 hrs after last dose; type: organism-based; set-up: dose 10-40 mg/kg, route intraperitoneal; conditions: in vivo
Outline: (§2)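 Male Balb/c mice, 6–8 wk, n=4/group, received compound i.p. in PBS (10 ul/g) 3x/wk for 2 wk. Body weight was monitored throughout. At 48 h after the last dose, mice were anesthetized with isoflurane and bled by cardiac puncture. Serum AST, ALT, BUN, bilirubin, glucose and triglycerides were compared with the saline group. ALT rise below 2x normal was counted as absent.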

[3] = system: Mus musculus; assay: Inhibition of PTEN expression in Balb/C mouse kidney assessed as upregulation of isoform lacking exon at 40 mg/kg, ip administered thrice a week for 2 weeks measured 48 hrs after last dose […]; type: functional; set-up: scale not given: the % may be the effect or the level left; conditions: route intraperitoneal
[4] = system: Mus musculus; assay: Inhibition of PTEN expression in Balb/C mouse liver at 10 to 40 mg/kg, ip administered thrice a week for 2 weeks measured 48 hrs after last dose by Western blot analysis; type: functional, organism-based
Outline: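 Male Balb/c mice, 6–8 wk, n=4/group, dosed i.p. in PBS 3x/wk for 2 wk and killed 48 h after the last dose. Tissue was homogenized in RIPA buffer with protease inhibitors, and protein was measured by Lowry assay. Lysates were run on 10% PAGE and blotted to PVDF. Blots were probed with rabbit anti-PTEN (1:1000) and HRP anti-rabbit (1:2500), with ECL detection.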

[5] = system: Mus musculus; assay: Acute toxicity in Balb/C mouse assessed as change in body weight at 37 mg/kg, ip administered thrice a week for 2 weeks measured 48 hrs after last dose; type: organism-based; set-up: dose 37 mg/kg, route intraperitoneal; conditions: in vivo; outline: as §1
[6] = system: Mus musculus; assay: Toxicity in Balb/C mouse assessed as change in serum bilirubin levels at 10 to 40 mg/kg, ip administered thrice a week for 2 weeks measured 48 hrs after last dose; type: organism-based; set-up: dose 10-40 mg/kg, route intraperitoneal; conditions: in vivo; outline: as §2
[7] = system: Mus musculus; assay: Toxicity in Balb/C mouse assessed as increase in spleen weight at 40 mg/kg, ip administered thrice a week for 2 weeks measured 48 hrs after last dose; type: organism-based; set-up: dose 40 mg/kg, route intraperitoneal; conditions: in vivo
Outline: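 Male Balb/c mice, 6–8 wk, n=4/group, were dosed i.p. in PBS 3x/wk for 2 wk at 40 mg/kg. They were killed by cervical dislocation 48 h after the last dose. Spleen weight was taken at necropsy and compared with the saline-treated group.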

[8] = system: Mus musculus; assay: Inhibition of PTEN expression in ip dosed Balb/C mouse white adipose tissue assessed as upregulation of isoform lacking exon administered thrice a week for 2 weeks measured 48 hrs after last dose […]; type: functional, organism-based
[9] = system: Mus musculus; assay: Inhibition of PTEN expression in Balb/C mouse kidney assessed as reduction of full length transcript at 40 mg/kg, ip administered thrice a week for 2 weeks measured 48 hrs after last dose […]; type: functional; set-up: scale not given: the % may be the effect or the level left; conditions: route intraperitoneal
[10] = system: Mus musculus; assay: Acute toxicity in Balb/C mouse assessed as change in organ weight at 37 mg/kg, ip administered thrice a week for 2 weeks measured 48 hrs after last dose; type: organism-based; set-up: dose 37 mg/kg, route intraperitoneal; conditions: in vivo; outline: as §1
[11] = system: Mus musculus; assay: Acute toxicity in Balb/C mouse assessed as change in body weight at 25 mg/kg, ip administered BID for 5 days measured 48 hrs after last dose; type: organism-based; set-up: dose 25 mg/kg, route intraperitoneal; conditions: in vivo; outline: as §1
[12] = system: Mus musculus; assay: Toxicity in Balb/C mouse assessed as change in blood urea nitrogen levels at 10 to 40 mg/kg, ip administered thrice a week for 2 weeks measured 48 hrs after last dose; type: organism-based; set-up: dose 10-40 mg/kg, route intraperitoneal; conditions: in vivo; outline: as §2
[13] = system: Mus musculus; assay: Toxicity in Balb/C mouse assessed as change in serum AST levels at 10 to 40 mg/kg, ip administered thrice a week for 2 weeks measured 48 hrs after last dose; type: organism-based; set-up: dose 10-40 mg/kg, route intraperitoneal; conditions: in vivo; outline: as §2
[14] = system: Mus musculus; assay: Inhibition of PTEN expression in ip dosed Balb/C mouse white adipose tissue assessed as reduction of full length transcript administered thrice a week for 2 weeks measured 48 hrs after last dose […]; type: functional, organism-based
[15] = system: Mus musculus; assay: Toxicity in Balb/C mouse assessed as change in serum ALT levels at 10 to 40 mg/kg, ip administered thrice a week for 2 weeks measured 48 hrs after last dose; type: organism-based; set-up: dose 10-40 mg/kg, route intraperitoneal; conditions: in vivo; outline: as §2
[16] = system: Mus musculus; assay: Acute toxicity in Balb/C mouse assessed as change in serum chemistry at 25 mg/kg, ip administered BID for 5 days measured 48 hrs after last dose; type: organism-based; set-up: dose 25 mg/kg, route intraperitoneal; conditions: in vivo; outline: as §1
[17] = system: Mus musculus; assay: Toxicity in Balb/C mouse assessed as change in serum glucose levels at 10 to 40 mg/kg, ip administered thrice a week for 2 weeks measured 48 hrs after last dose; type: organism-based; set-up: dose 10-40 mg/kg, route intraperitoneal; conditions: in vivo; outline: as §2
[18] = system: Mus musculus; assay: Toxicity in Balb/C mouse assessed as change in body weight at 10 to 40 mg/kg, ip administered thrice a week for 2 weeks measured 48 hrs after last dose; type: organism-based; set-up: dose 10-40 mg/kg, route intraperitoneal; conditions: in vivo; outline: as §2
[19] = system: Mus musculus; assay: Acute toxicity in Balb/C mouse assessed as change in serum chemistry at 37 mg/kg, ip administered thrice a week for 2 weeks measured 48 hrs after last dose; type: organism-based; set-up: dose 37 mg/kg, route intraperitoneal; conditions: in vivo; outline: as §1

Structure (SMILES): Cc1cn(CC(=O)N(CCNC(=O)CN(CCNC(=O)[C@H](CCCCN)N(CCNC(=O)[C@H](CCCCN)NC(=O)[C@H](CCCCN)NC(=O)[C@H](CCCCN)NC(=O)[C@H](CCCCN)NC(=O)[C@H](CCCCN)NC(=O)[C@H](CCCCN)NC(=O)[C@H](CCCCN)NC(=O)[C@@H](N)CCCCN)C(=O)Cn2cc(C)c(=O)[nH]c2=O)C(=O)Cn2ccc(N)nc2=O)CC(=O)NCCN(CC(=O)NCCN(CC(=O)NCCN(CC(=O)NCCN(CC(=O)NCCN(CC(=O)NCCN(CC(=O)NCCN(CC(=O)NCCN(CC(=O)NCCN(CC(=O)NCCN(CC(=O)NCCN(CC(=O)NCCN(CC(=O)NCCN(CC(=O)N[C@@H](CCCCN)C(N)=O)C(=O)Cn2cnc3c(N)ncnc32)C(=O)Cn2ccc(N)nc2=O)C(=O)Cn2cnc3c(N)ncnc32)C(=O)Cn2cc(C)c(=O)[nH]c2=O)C(=O)Cn2ccc(N)nc2=O)C(=O)Cn2cc(C)c(=O)[nH]c2=O)C(=O)Cn2cnc3c(N)ncnc32)C(=O)Cn2ccc(N)nc2=O)C(=O)Cn2cnc3c(N)ncnc32)C(=O)Cn2ccc(N)nc2=O)C(=O)Cn2cnc3c(=O)[nH]c(N)nc32)C(=O)Cn2cnc3c(N)ncnc32)C(=O)Cn2ccc(N)nc2=O)c(=O)[nH]c1=O
- Activity [1]: Non-toxic
- Activity [2]: Non-toxic
- Activity [3]: 185%
- inhibition [4]: inactive
- Activity [5]: Non-toxic
- Activity [6]: Non-toxic
- Activity [7]: 145%
- Activity [8]: Dose-dependent effect
- Activity [9]: 70%
- Activity [10]: Non-toxic
- Activity [11]: Non-toxic
- Activity [12]: Non-toxic
- Activity [13]: Non-toxic
- Activity [14]: Dose-dependent effect
- Activity [15]: Non-toxic
- Activity [16]: Non-toxic
- Activity [17]: Non-toxic
- Activity [18]: Non-toxic
- Activity [19]: Non-toxic
